High-throughput results (PubChem)
Compounds with a hit are over-represented: about 1.8% of the library has one in this group of screens.
DNMT1 inh: human DNMT1 methyltransferase inhibitors, primary screen, biochemical, molecular beacon, fluorescence, HinP1I cleavage, uHTS. DNA (cytosine-5)-methyltransferase 1 (Homo sapiens), P26358. inhibition (reported as % activation of signal), % at 10 µM. 360,000 tested, 0.83% active; in the data active means inhibition above about 50%
STEP inh: STEP phosphatase inhibitors, primary screen, biochemical, fluorescence intensity, uHTS; recombinant STEP, OMFP fluorogenic substrate; inhibition, % at 20 µM; 360,000 tested, 0.25% active; AID 588621, 2011;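 active means inhibition at 20 µM, scaled per plate between control wells, above about 37%, limit read from the data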;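 further: 0% = DMSO with enzyme and substrate and 100% = substrate only without enzyme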
Target sequence (P54829 whole entry, looked up): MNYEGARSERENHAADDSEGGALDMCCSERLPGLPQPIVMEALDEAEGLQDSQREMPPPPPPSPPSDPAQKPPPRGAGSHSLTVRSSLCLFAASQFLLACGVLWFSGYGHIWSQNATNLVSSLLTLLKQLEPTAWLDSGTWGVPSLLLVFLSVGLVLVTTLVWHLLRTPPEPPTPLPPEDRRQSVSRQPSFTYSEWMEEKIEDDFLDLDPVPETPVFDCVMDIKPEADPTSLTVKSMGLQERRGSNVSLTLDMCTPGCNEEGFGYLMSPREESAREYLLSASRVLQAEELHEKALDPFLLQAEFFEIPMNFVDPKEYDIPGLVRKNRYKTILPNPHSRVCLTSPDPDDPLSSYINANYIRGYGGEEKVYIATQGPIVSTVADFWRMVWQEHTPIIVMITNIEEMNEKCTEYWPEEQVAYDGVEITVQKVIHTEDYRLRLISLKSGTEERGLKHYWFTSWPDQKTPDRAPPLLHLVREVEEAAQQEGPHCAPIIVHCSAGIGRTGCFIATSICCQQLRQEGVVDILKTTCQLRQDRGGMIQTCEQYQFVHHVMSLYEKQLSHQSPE
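medium = Bis-Tris buffer pH 6.0, 2.5 mM DTT, 0.005% Tween 20 | test system = STEP (striatal-enriched tyrosine phosphatase) enzyme, cell-free | measure = normalized % inhibition | compound dosing = 20 µM, 1% DMSO | also added = 25 µM OMFP | schedule = reaction 20 min, ambient temperature | measured by = fluorescence read at 480 nm ex / 540 nm em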
LMPTP inh: LMPTP phosphatase inhibitors, primary screen, biochemical, fluorescence intensity, uHTS. inhibition, % at 20 µM. recombinant LMPTP-A, OMFP fluorogenic substrate. AID 651560, 2012. Low molecular weight phosphotyrosine protein phosphatase (Homo sapiens), P24666. 360,000 tested, 0.22% active;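 active means compounds that cut the enzyme signal by at least half of the control window in the single-dose screen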;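 further: plate controls were DMSO wells with enzyme plus substrate for no effect and substrate without enzyme for full effect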
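Test system – LMPTP-A enzyme · Amount – LMPTP-A at 0.625 nM final in the reaction · Buffer or medium – Bis-Tris pH 6.0, DTT, detergent · Reagent – OMFP 400 µM · Doses – single 20 µM dose · Schedule – reaction 50 min, room temperature, dark · Detection – fluorescence intensity of OMFP turnover product · Evaluation – percent inhibition versus substrate-only and uninhibited controls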
SUMO1 PPI mod: modulators of SUMO1 protein-protein interactions, primary screen, biochemical, uHTS; SUMO1 binding to a labelled peptide, TR-FRET, 1 h; inhibition, % at 20 µM; 360,000 tested, 0.33% active; AID 602429, 2012; in the data active means inhibition above about 37%
Target sequence (P63165 whole entry, looked up): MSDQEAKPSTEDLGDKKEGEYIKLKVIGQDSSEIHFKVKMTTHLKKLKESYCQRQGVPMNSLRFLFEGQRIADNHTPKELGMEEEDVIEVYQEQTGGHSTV
Scp-1 inhibitor: Scp-1 phosphatase inhibitors, primary screen, biochemical, colorimetric, uHTS; Carboxy-terminal domain RNA polymerase II polypeptide A small phosphatase 1 (Homo …; Recombinant Scp1, phosphopeptide, malachite green phosphate absorbance; inhibition, % at 20 µM; 340,000 tested, 0.88% active;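 active means inhibition above about 50% at 20 µM, limit read from the data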;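 further: plate controls were DMSO wells with enzyme for no effect and wells lacking enzyme for full effect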
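Assay system: SCP-1 catalytic fragment, aa 76-261 | Buffer or medium: Tris acetate buffer pH 5.5 with MgCl2 and Tween-20 | Compound: One concentration, 20 µM, with 1.0% DMSO | Also added: Phospho 17-mer peptide substrate | Signal: Absorbance at 630 nm | Incubation: 45 min enzyme reaction at room temperature | Measure: % inhibition of SCP-1 phosphate liberation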
HKDC1 inhibitor: HKDC1 hexokinase inhibitors, primary screen, biochemical, fluorescence, uHTS; recombinant HKDC1, G6PDH/diaphorase resazurin coupled fluorescence; Q2TB90; inhibition, % at 20 µM; 340,000 tested, 0.16% active;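 active means inhibition above about 35% when tested at 20 µM, limit read from the data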;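 further: plate controls were DMSO wells with enzyme for no effect and DMSO wells lacking enzyme for full effect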
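System: Recombinant HKDC1 hexokinase | Amount: HKDC1 at 5 µg/mL | Reagent: Glucose with 1 mM ATP | Doses: Single 20 µM dose | Incubation: Reaction time 90 min, room temperature, protected from light | Signal: Coupled resazurin fluorescence, excitation 525 nm, emission 613 nm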
DNMT1 interf DR: spectral interference with molecular beacon fluorescence, dose response, artefact control for DNMT1 inhibitor project, biochemical, fluorescent molecular beacon; spectral interference counter-screen; IC50, µM; shares compounds with DNMT1 inh; 200 tested, under 10 active; AID 602382, 2012; call rule not given here
DNMT1 inh conf: DNMT1 methyltransferase inhibitor retest, confirmation, biochemical, molecular beacon, fluorescence, single concentration; 2,300 tested, 8% active; shares compounds with DNMT1 inh; DNMT1 molecular beacon HinP1I cleavage; inhibition, % at 10 µM;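 active means average inhibition of at least 30% in the single-concentration confirmation test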
DNMT1 interf: counter-screen for DNMT1 inhibitors: spectral interference. activation (fluorescence interference), % at 10 µM. 2,300 tested, 1% active. DNMT1 molecular beacon spectral interference counterscreen, fluorescence 485/520. shares compounds with DNMT1 inh;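 active means activation of at least 30% at 10 µM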;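 further: DNMT1 catalytic domain with a HinP1I cleavage step and a FAM/dabcyl DNA beacon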
Starred values were filed as active, the others as inactive; · = no result shown.

SMILES | DNMT1 inh | STEP inh | LMPTP inh | SUMO1 PPI mod | Scp-1 inhibitor | HKDC1 inhibitor | DNMT1 inh conf | DNMT1 interf | others
O=C(Cn1cnc(S(=O)(=O)N2CCCCC2)c1)NCc1ccco1 | 0 | 0 | -2 | 0 | -7 | -6 | · | ·
CCOC(=O)CN1C(=O)S/C(=C/c2ccc(N3CCCCC3)o2)C1=O | 6 | -10 | -1 | -41 | 11 | -4 | · | ·
Cc1ccc(-c2cc(C(=O)N3CCOCC3)c3ccccc3n2)o1 | 1 | -3 | 0 | -7 | -7 | -2 | · | ·
Cc1c(/C=N\NC(=O)c2cccc(F)c2)cnn1C | 4 | 2 | -2 | 0 | -8 | -7 | · | ·
CC(=O)Nc1ccc(C(=O)N/N=C/c2cc(Br)cc(Br)c2O)cc1 | -1 | -1 | 0 | 2 | -10 | -1 | · | ·
CCOC(=O)c1ccc(-c2ccc(/C=N/NC(=O)CN(c3cccc(C)c3)S(C)(=O)=O)o2)cc1 | 57* | -2 | 1 | 6 | 9 | -7 | 3 | 2
O=C(CSCc1ccc(Cl)cc1)Nc1ccc(-c2nnc(-c3ccccc3)o2)cc1 | 72* | 14 | 17 | 4 | 31 | -6 | 2 | -1
CC(C)(CCO)Nc1ncnc2onc(-c3ccc(F)cc3)c12 | 0 | -2 | 0 | 3 | -6 | -5 | · | ·
O=C(CC[C@H]1O[C@@H](n2cnc3c(NC(=O)c4ccccc4)ncnc32)[C@H](O)[C@@H]1O)NCc1nc2ccccc2[nH]1 | 116* | 2 | -1 | 44* | · | · | 3 | 4
Clc1ccc(-c2cn3ccccc3n2)cc1 | 7 | 0 | 0 | -3 | -4 | -1 | · | ·
Cc1ccccc1C(=O)Nc1ccc(C(=O)NNC(=O)CCCOc2ccc(Cl)cc2Cl)cc1 | 11 | 1 | 18 | -2 | 28 | -16 | · | ·
CCCC(=O)Nc1ccc(Cl)c(NC(=S)NC(=O)c2cc3ccccc3o2)c1 | 56* | 1 | -3 | 0 | -1 | -8 | 3 | 5
CN(C)S(=O)(=O)c1ccc2c(c1)C(CC(=O)O)OC2=O (stereo not drawn) | 91* | -1 | 1 | 4 | 2 | -2 | 6 | 11
O=C(c1cc(=O)c2ccccc2o1)N1CCCc2ccccc21 | 84* | -2 | 0 | -3 | -7 | -2 | 4 | 5
O=C(CCN1C(=O)/C(=C/c2cccs2)SC1=S)Nc1ccc(C(=O)O)cc1 | 1 | 5 | 4 | -18 | -15 | 3 | · | ·
COc1ccc2c(CC(=O)OCC(=O)Nc3cccc(C)c3)coc2c1 | 50* | 0 | 2 | 3 | 5 | 4 | 11 | 5
Cc1cccc(NC(=S)N(CCCN2CCOCC2)C(C)c2cc3ccccc3o2)c1C (stereo not drawn) | 54* | 3 | -2 | 2 | -6 | 2 | 1 | -1
N#Cc1c(N)c2ccccn2c1C(=O)c1ccc(Br)cc1 | 0 | 1 | 1 | -30 | 2 | 1 | · | ·
COc1ccc(CC(C(=O)Nc2ccc(OC)cc2)c2nn[nH]n2)cc1 (stereo not drawn) | 3 | -3 | 0 | 10 | -6 | -3 | · | ·
Nc1ccc(N(c2ccccc2)c2ccc(N)cc2)cc1 | 62* | 5 | 5 | -15 | 10 | 12 | -1 | 0
C=C1CN(CC(=O)OC)S(=O)(=O)c2ccccc21 | 4 | -5 | 0 | -6 | -1 | 2 | · | ·
COc1ccc(N(CC(=O)NCc2ccco2)S(=O)(=O)c2ccc(C)cc2)cc1OC | 2 | 0 | 0 | 5 | 3 | -4 | · | ·
CCNc1nc(NCC)nc(NC(N)=S)n1 | 4 | -1 | 0 | 0 | -1 | -5 | · | ·
O=C(NCCc1ccccc1)C1CCCN1C(=O)NCc1ccccc1 (stereo not drawn) | 0 | -2 | -2 | -4 | -4 | -6 | · | ·
Cc1nn(CC(=O)Nc2ccc3c(c2)nc2n3CCN(C3CCCCC3)C2)c(=O)c2ccccc12 | 80* | 3 | 25 | 1 | -7 | 5 | 0 | 1
SMILES | DNMT1 inh | STEP inh | LMPTP inh | SUMO1 PPI mod | Scp-1 inhibitor | HKDC1 inhibitor | DNMT1 inh conf | DNMT1 interf | others
O=C(O)CSc1cc(C(=O)c2ccccc2O)cn2c(=O)c3c(-c4ccccc4)csc3nc12 | 59* | 5 | 16 | 17 | 18 | 13 | 21 | -2
Cc1ccccc1N(C)S(=O)(=O)c1nnc(NC(=O)c2ccco2)s1 | 54* | 1 | 13 | 19 | 27 | 7 | 3 | 1
O=C(c1ccco1)N1CCN(c2ncnc3scc(-c4ccc(Cl)cc4)c23)CC1 | 2 | 0 | 1 | 6 | · | · | · | ·
Cc1ccc(Cc2cnc(NC(=O)/C(C#N)=C/c3ccc(-c4ccc([N+](=O)[O-])cc4)o3)s2)cc1 | 52* | 6 | 3 | -17 | -5 | -7 | 1 | 6
O=C(/C=C/c1ccco1)Nc1cccc(C(=O)Nc2ccccc2C(=O)O)c1 | 86* | 12 | 4 | 53* | 58* | 13 | 11 | 0
CC(C)(C)c1ccc(-c2csc(NC(=O)CN3C(=O)NC4(CCCCC4)C3=O)n2)cc1 | 54* | 6 | 1 | -1 | -17 | -4 | -1 | -2
COc1cc(C)ccc1OCc1cc(C(=O)N2CCCCCCC2)no1 | -1 | -1 | 2 | -5 | -5 | 5 | · | ·
Oc1cccc2cc3cccc(O)c3c(O)c12 | 87* | 2 | 23 | 11 | 2 | -1 | 77* | -4 | DNMT1 interf DR=>99
O=C(c1ccc2c(=O)n3c(nc2c1)CCCCC3)N1CCCCC1 | 1 | -1 | -2 | 2 | -6 | -1 | · | ·
O=C(CCCN1C(=O)/C(=C/c2ccco2)SC1=S)Nc1cccc(C(=O)O)c1 | 86* | 18 | 6 | 50* | 51* | 5 | 1 | -4
CCOc1ccc(N=c2cc(-c3ccc(OC)cc3)oc3ccccc23)cc1 | 95* | 1 | 9 | -4 | 14 | 12 | 2 | 4
